From ChEMBL document CHEMBL1127325, “Potent gastrin-releasing peptide (GRP) antagonists derived from GRP (19-27) with a C-terminal DPro psi [CH2NH]Phe-NH2 and N-terminal aromatic residues” (J Med Chem, 1994)
pIC50: −log10 of the molar value. Where a SMILES comes first, the peptide text is derived from it. [ ]: non-standard residue; d: D form. The star is where a group is joined. ProΨ(CH2NH)PheNH2 = NC(=O)[C@H](Cc1ccccc1)NC[C@@H]1CCCN1*; dProψ(CH2NH)PheNH2 = NC(=O)[C@H](Cc1ccccc1)NC[C@H]1CCCN1*; X3 = NC(=O)[C@H](Cc1ccc(O)cc1)NC[C@H]1CCCN1*; Desaminotyrosyl = O=C(CCc1ccc(O)cc1)*; Hydrocinnamoyl = O=C(CCc1ccccc1)*; X9 = O=C(CCN1c2ccccc2Sc2ccccc21)*; X2 = O=C(Cc1ccccc1C(F)(F)F)*; Sar = CNCC(=O)O

Columns and labels:
[1] = molecular target: Gastrin-releasing peptide receptor (Mus musculus) (UniProt P21729); assay: Inhibition of 6 nM bombesin induced [3H]thymidine incorporation measured in swiss 3T3 cells using a mitogenicity assay; assay type: functional, cell-based
Gastrin-releasing peptide receptor (Mus musculus), sequence (P21729 whole entry): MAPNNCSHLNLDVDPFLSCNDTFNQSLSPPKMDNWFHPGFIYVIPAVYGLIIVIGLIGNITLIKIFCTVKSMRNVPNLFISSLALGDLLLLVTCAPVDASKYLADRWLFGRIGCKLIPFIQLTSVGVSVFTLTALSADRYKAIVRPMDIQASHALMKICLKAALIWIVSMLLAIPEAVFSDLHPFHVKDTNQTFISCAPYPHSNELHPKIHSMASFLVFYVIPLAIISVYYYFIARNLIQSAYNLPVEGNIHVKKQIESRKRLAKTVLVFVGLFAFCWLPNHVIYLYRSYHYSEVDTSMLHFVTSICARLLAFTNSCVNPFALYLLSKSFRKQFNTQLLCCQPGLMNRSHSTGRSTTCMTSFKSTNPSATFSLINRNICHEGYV
How it was run: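 Density-arrested quiescent Swiss 3T3 monolayers treated in triplicate with test peptide (generally log dilutions) plus 6 nM bombesin for 18 h, then pulsed 2 h with 0.5 µCi [3H]thymidine per well. Cells washed with cold PBS, fixed in methanol/acetic acid, solubilized, scintillation counted. IC50 ± SEM over replicate trials; na means no activity at 10^-4 M.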

[2] = molecular target: T1, Gastrin-releasing peptide receptor (Mus musculus, UniProt P21729); assay: Ability of peptide to inhibit binding of 10 pM [125I]gastrin releasing peptide to S-3T3 cell membrane.; assay type: cell-based
T1 sequence (P21729 whole entry): as above
How it was run: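 Swiss 3T3 membranes (10 µg protein) incubated in triplicate with 10 pM [125I]GRP(1-27) in HEPES-KOH pH 6.8 (20 mM) with EGTA, MgCl2, BSA and protease inhibitors, 60 min at 37 °C with shaking. Terminated by filtration through PEI-pretreated GF/B filters, gamma counted. Nonspecific binding taken with 10 nM unlabeled GRP(1-27). IC50 for half-maximal inhibition of specific binding by Hill plot analysis.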

[3] = molecular target: T1, Gastrin-releasing peptide receptor; assay: The ability of the peptide to inhibit the binding of 50 pM [125I]gastrin releasing peptide to intact S-3T3 cells; assay type: cell-based
How it was run: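 Serially diluted peptides overlaid in triplicate on quiescent Swiss 3T3 monolayers (about 10^5 cells) with 50 pM [125I]GRP in maintenance medium, 30 min at 37 °C. Monolayers washed three times with chilled medium, solubilized, radioactivity counted. IC50 values reported.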

Row | Compound | Activity [1] [nM] | pIC50 [2] | pIC50 [3]
1 | CC(C)[C@H](NC(=O)[C@H](C)NC(=O)[C@H](Cc1c[nH]c2ccccc12)NC(=O)[C@H](Cc1c[nH]cn1)NC(=O)[C@@H](N)Cc1ccc2ccccc2c1)C(=O)N[C@H](C)C(=O)N[C@@H](Cc1c[nH]cn1)C(=O)N1CCC[C@@H]1CN[C@@H](Cc1ccccc1)C(N)=O | 45 | 8.11 | 
2 | CC(C)[C@H](NC(=O)[C@H](C)NC(=O)[C@H](Cc1c[nH]c2ccccc12)NC(=O)[C@H](Cc1c[nH]cn1)NC(=O)CCc1ccccc1)C(=O)N[C@H](C)C(=O)N[C@@H](Cc1c[nH]cn1)C(=O)N1CCC[C@@H]1CN[C@@H](Cc1ccc2ccccc2c1)C(N)=O | 40 |  | 
3 | CC(C)[C@H](NC(=O)[C@H](C)NC(=O)[C@H](Cc1c[nH]c2ccccc12)NC(=O)[C@H](Cc1cnc[nH]1)NC(=O)c1cc2ccccc2cn1)C(=O)N[C@H](C)C(=O)N[C@@H](Cc1cnc[nH]1)C(=O)N1CCC[C@@H]1CN[C@@H](Cc1ccccc1)C(N)=O |  | 9.24 | 
4 | CC(C)[C@H](NC(=O)[C@H](C)NC(=O)[C@H](Cc1c[nH]c2ccccc12)NC(=O)[C@H](Cc1cnc[nH]1)NC(=O)C[C@@H](C)c1ccccc1)C(=O)N[C@H](C)C(=O)N[C@@H](Cc1cnc[nH]1)C(=O)N1CCC[C@@H]1CN[C@@H](Cc1ccccc1)C(N)=O |  | 9.31 | 
5 | CC(C)[C@H](NC(=O)[C@H](C)NC(=O)[C@H](Cc1c[nH]c2ccccc12)NC(=O)[C@H](Cc1c[nH]cn1)NC(=O)CCc1ccccc1)C(=O)N(C)CC(=O)N[C@@H](Cc1c[nH]cn1)C(=O)N1CCC[C@H]1CN[C@@H](Cc1ccccc1)C(N)=O (Hydrocinnamoyl-HWAV[Sar]H-{ProΨ(CH2NH)PheNH2}) | 0.43 |  | 
6 | CC(C)[C@H](NC(=O)[C@H](C)NC(=O)[C@H](Cc1c[nH]c2ccccc12)NC(=O)[C@H](Cc1cnc[nH]1)NC(=O)c1cccc2ccccc12)C(=O)N[C@H](C)C(=O)N[C@@H](Cc1cnc[nH]1)C(=O)N1CCC[C@@H]1CN[C@@H](Cc1ccccc1)C(N)=O |  | 10.30 | 12.00
7 | CCCCC(NC[C@H]1CCCN1C(=O)[C@H](Cc1cccs1)NC(=O)[C@@H](C)NC(=O)[C@@H](NC(=O)[C@H](C)NC(=O)[C@H](Cc1c[nH]c2ccccc12)NC(=O)[C@H](Cc1c[nH]cn1)NC(=O)CCc1ccccc1)C(C)C)C(N)=O (some centres undefined) | 300 |  | 
8 | CC(C)[C@H](NC(=O)[C@H](C)NC(=O)[C@H](Cc1c[nH]c2ccccc12)NC(=O)[C@H](Cc1cnc[nH]1)NC(=O)Cc1ccc(C(F)(F)F)cc1)C(=O)N[C@H](C)C(=O)N[C@@H](Cc1cnc[nH]1)C(=O)N1CCC[C@@H]1CN[C@@H](Cc1ccccc1)C(N)=O |  | 8.43 | 
9 | CC(C)[C@H](NC(=O)[C@H](C)NC(=O)[C@H](Cc1c[nH]c2ccccc12)NC(=O)[C@H](Cc1c[nH]cn1)NC(=O)CCc1ccccc1)C(=O)N[C@H](C)C(=O)N[C@@H](Cc1c[nH]cn1)C(=O)N1CCC[C@@H]1CN[C@@H](Cc1ccc(O)cc1)C(N)=O (Hydrocinnamoyl-HWAV[dA]H-X3) | 10 | 9.48 | 
10 | CC(C)[C@H](NC(=O)[C@H](C)NC(=O)[C@H](Cc1c[nH]c2ccccc12)NC(=O)[C@H](Cc1cnc[nH]1)NC(=O)CCc1ccc(O)cc1)C(=O)N[C@H](C)C(=O)N[C@@H](Cc1cnc[nH]1)C(=O)N1CCC[C@@H]1CN[C@@H](Cc1ccccc1)C(N)=O (Desaminotyrosyl-HWAV[dA]H-{dProψ(CH2NH)PheNH2}) |  | 9.64 | 10.30
11 | CC(NC(=O)[C@H](Cc1csc2ccccc12)NC(=O)[C@H](Cc1c[nH]cn1)NC(=O)CCc1ccccc1)C(=O)N[C@H](C(=O)NC(C)C(=O)N[C@@H](Cc1c[nH]cn1)C(=O)N1CCC[C@@H]1CN[C@@H](Cc1ccccc1)C(N)=O)C(C)C (stereo in doubt) | 430 | 9.12 | 
12 | CC(C)[C@H](NC(=O)[C@H](C)NC(=O)[C@H](Cc1c[nH]c2ccccc12)NC(=O)[C@H](Cc1cnc[nH]1)NC(=O)CCc1cccc(C(F)(F)F)c1)C(=O)N[C@H](C)C(=O)N[C@@H](Cc1cnc[nH]1)C(=O)N1CCC[C@@H]1CN[C@@H](Cc1ccccc1)C(N)=O |  | 9.80 | 8.00
13 | CC(C)[C@H](NC(=O)[C@H](C)NC(=O)[C@H](Cc1c[nH]c2ccccc12)NC(=O)[C@H](Cc1c[nH]cn1)NC(=O)CCN1c2ccccc2Sc2ccccc21)C(=O)N[C@H](C)C(=O)N[C@@H](Cc1c[nH]cn1)C(=O)N1CCC[C@@H]1CN[C@@H](Cc1ccccc1)C(N)=O (X9-HWAV[dA]H-{dProψ(CH2NH)PheNH2}) | 29 | 8.72 | 
14 | CC(C)[C@H](NC(=O)[C@H](C)NC(=O)[C@H](Cc1c[nH]c2ccccc12)NC(=O)[C@H](Cc1cnc[nH]1)NC(=O)CCc1ccccc1)C(=O)N(C)CC(=O)N[C@@H](Cc1cnc[nH]1)C(=O)N1CCC[C@H]1CN[C@@H](Cc1ccccc1)C(N)=O (Hydrocinnamoyl-HWAV[Sar]H-{ProΨ(CH2NH)PheNH2}) |  | 7.68 | 10.00
15 | CC(C)[C@H](NC(=O)[C@H](C)NC(=O)[C@H](Cc1c[nH]c2ccccc12)NC(=O)[C@H](Cc1cnc[nH]1)NC(=O)C[C@H](C)c1ccccc1)C(=O)N[C@H](C)C(=O)N[C@@H](Cc1cnc[nH]1)C(=O)N1CCC[C@@H]1CN[C@@H](Cc1ccccc1)C(N)=O |  | 9.68 | 8.00
16 | CC(NC(=O)[C@@H](NC[C@H](C)NC(=O)[C@H](Cc1c[nH]c2ccccc12)NC(=O)[C@H](Cc1c[nH]cn1)NC(=O)CCc1ccccc1)C(C)C)C(=O)N[C@@H](Cc1c[nH]cn1)C(=O)N1CCC[C@H]1CN[C@@H](Cc1ccccc1)C(N)=O (stereo in doubt) | 47 | < 8.00 | 
17 | CC(C)[C@H](NC(=O)[C@H](C)NC(=O)[C@H](Cc1c[nH]c2ccccc12)NC(=O)[C@H](Cc1c[nH]cn1)NC(=O)C1CCc2ccccc2C1)C(=O)N[C@H](C)C(=O)N[C@@H](Cc1c[nH]cn1)C(=O)N1CCC[C@@H]1CN[C@@H](Cc1ccccc1)C(N)=O (some centres undefined) | 4 |  | 
18 | CC(C)[C@H](NC(=O)[C@H](C)NC(=O)[C@H](Cc1c[nH]c2ccccc12)NC(=O)[C@H](Cc1cnc[nH]1)NC(=O)Cc1cccc(C(F)(F)F)c1)C(=O)N[C@H](C)C(=O)N[C@@H](Cc1cnc[nH]1)C(=O)N1CCC[C@@H]1CN[C@@H](Cc1ccccc1)C(N)=O |  | 8.08 | 
19 | CC(C)[C@H](NC(=O)[C@H](C)NC(=O)[C@H](Cc1c[nH]c2ccccc12)NC(=O)[C@H](Cc1c[nH]cn1)NC(=O)CCc1ccc(O)cc1)C(=O)N[C@H](C)C(=O)N[C@@H](Cc1c[nH]cn1)C(=O)N1CCC[C@@H]1CN[C@@H](Cc1ccccc1)C(N)=O (Desaminotyrosyl-HWAV[dA]H-{dProψ(CH2NH)PheNH2}) | 0.16 |  | 

Results, then the molecule that gave them:

Row | Activity [1] [nM] | pIC50 [2] | pIC50 [3] | Compound
20 | 0.16 |  |  | CC(C)[C@H](NC(=O)[C@H](C)NC(=O)[C@H](Cc1c[nH]c2ccccc12)NC(=O)[C@H](Cc1c[nH]cn1)NC(=O)C[C@H](C)c1ccccc1)C(=O)N[C@H](C)C(=O)N[C@@H](Cc1c[nH]cn1)C(=O)N1CCC[C@@H]1CN[C@@H](Cc1ccccc1)C(N)=O
21 | 0.3 |  |  | CC(C)[C@H](NC(=O)[C@H](C)NC(=O)[C@H](Cc1c[nH]c2ccccc12)NC(=O)[C@H](Cc1c[nH]cn1)NC(=O)c1cccc2ccccc12)C(=O)N[C@H](C)C(=O)N[C@@H](Cc1c[nH]cn1)C(=O)N1CCC[C@@H]1CN[C@@H](Cc1ccccc1)C(N)=O
22 | 330 | 7.92 |  | CC(C)[C@H](NC(=O)[C@H](C)NC(=O)[C@H](Cc1c[nH]c2ccccc12)NC(=O)[C@H](Cc1c[nH]cn1)NC(=O)Cc1ccccc1C(F)(F)F)C(=O)N[C@H](C)C(=O)N[C@@H](Cc1c[nH]cn1)C(=O)N1CCC[C@@H]1CN[C@@H](Cc1ccccc1)C(N)=O (X2-HWAV[dA]H-{dProψ(CH2NH)PheNH2})
23 | 4 |  |  | CC(C)[C@H](NC(=O)[C@H](C)NC(=O)[C@H](Cc1c[nH]c2ccccc12)NC(=O)[C@H](Cc1c[nH]cn1)NC(=O)c1cc2ccccc2cn1)C(=O)N[C@H](C)C(=O)N[C@@H](Cc1c[nH]cn1)C(=O)N1CCC[C@@H]1CN[C@@H](Cc1ccccc1)C(N)=O
24 | 200 |  |  | CC(C)[C@H](NC(=O)[C@H](C)NC(=O)[C@H](Cc1c[nH]c2ccccc12)NC(=O)[C@H](Cc1c[nH]cn1)NC(=O)Cc1ccc(C(F)(F)F)cc1)C(=O)N[C@H](C)C(=O)N[C@@H](Cc1c[nH]cn1)C(=O)N1CCC[C@@H]1CN[C@@H](Cc1ccccc1)C(N)=O
25 | 260 |  |  | CC(C)[C@H](NC(=O)[C@H](C)NC(=O)[C@H](Cc1c[nH]c2ccccc12)NC(=O)[C@H](Cc1c[nH]cn1)NC(=O)Cc1cccc(C(F)(F)F)c1)C(=O)N[C@H](C)C(=O)N[C@@H](Cc1c[nH]cn1)C(=O)N1CCC[C@@H]1CN[C@@H](Cc1ccccc1)C(N)=O
26 | 0.35 |  |  | CC(C)[C@H](NC(=O)[C@H](C)NC(=O)[C@H](Cc1c[nH]c2ccccc12)NC(=O)[C@H](Cc1c[nH]cn1)NC(=O)CCc1cccc(C(F)(F)F)c1)C(=O)N[C@H](C)C(=O)N[C@@H](Cc1c[nH]cn1)C(=O)N1CCC[C@@H]1CN[C@@H](Cc1ccccc1)C(N)=O
27 |  | 10.42 |  | CC(C)[C@H](NC(=O)[C@H](C)NC(=O)[C@H](Cc1c[nH]c2ccccc12)NC(=O)[C@H](Cc1c[nH]cn1)NC(=O)CCc1ccccc1)C(=O)N[C@H](C)C(=O)N[C@@H](Cc1c[nH]cn1)C(=O)N1CCC[C@@H]1CNC(Cc1ccccc1)C(N)=O (stereo in doubt)
28 | 17 |  |  | CC(C)[C@H](NC(=O)[C@H](C)NC(=O)[C@H](Cc1c[nH]c2ccccc12)NC(=O)[C@H](Cc1c[nH]cn1)NC(=O)C[C@@H](C)c1ccccc1)C(=O)N[C@H](C)C(=O)N[C@@H](Cc1c[nH]cn1)C(=O)N1CCC[C@@H]1CN[C@@H](Cc1ccccc1)C(N)=O
